Assay results as given in ChEMBL document CHEMBL1153746, “Mansouramycins A-D, cytotoxic isoquinolinequinones from a marine streptomycete” (J Nat Prod, 2009).

Columns and labels:
Candida albicans = assay: Antifungal activity against Candida albicans at […] by agar diffusion test; type: functional
Staphylococcus aureus = assay: Antibacterial activity against Staphylococcus aureus at […] by agar diffusion test; type: functional
Desmodesmus subspicatus = assay: Antialgal activity against Scenedesmus subspicatus at […] by agar diffusion test; type: functional
Escherichia coli = assay: Antibacterial activity against Escherichia coli at […] by agar diffusion test; type: functional
Bacillus subtilis = assay: Antibacterial activity against Bacillus subtilis at […] by agar diffusion test; type: functional
Chlorella vulgaris = assay: Antialgal activity against Chlorella vulgaris at […] by agar diffusion test; type: functional
[1] = test system: Streptomyces viridochromogenes; assay: Antibacterial activity against Streptomyces viridochromogenes at […] by agar diffusion test; type: functional
Rhizomucor miehei = assay: Antifungal activity against Mucor miehei at […] by agar diffusion test; type: functional
Chlorella sorokiniana = assay: Antialgal activity against Chlorella sorokiniana at […] by agar diffusion test; type: functional
LNCaP = assay: Cytotoxicity against human LNCAP cells after 4 days by propidium iodide assay; type: functional, cell-based; details: 96 h
Summary of the method: (§1)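 Monolayer cell proliferation assay across a panel of up to 36 human tumour lines covering 14 solid tumour types. Lines came either from patient tumours grown as subcutaneous xenografts in NMRI nu/nu mice or from culture collections (ATCC, NCI, DSMZ). Potency is given as IC50.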

SF-268 = assay: Cytotoxicity against human SF268 cells after 4 days by propidium iodide assay; type: functional, cell-based; details: SF-268, 96 h; summary of the method: as §1
[2] = Cytotoxicity against human 1752L cells after 4 days by propidium iodide assay; type: functional, cell-based; details: 96 h; summary of the method: as §1
[3] = Cytotoxicity against human 629L cells after 4 days by propidium iodide assay; type: functional, cell-based; details: 96 h; summary of the method: as §1
[4] = Cytotoxicity against human 899L cells after 4 days by propidium iodide assay; type: functional, cell-based; details: 96 h, in the assay text read “MTT assay” for “propidium iodide assay”; summary of the method: as §1
[5] = Cytotoxicity against human RXF 486L cells after 4 days by propidium iodide assay; type: functional, cell-based; details: 96 h; summary of the method: as §1
[6] = Cytotoxicity against human MEXF 462NL cells after 4 days by propidium iodide assay; type: functional, cell-based; details: 96 h; summary of the method: as §1
[7] = Cytotoxicity against human 394NL cells after 4 days by propidium iodide assay; type: functional, cell-based; details: 96 h; summary of the method: as §1
[8] = Cytotoxicity against human 1218L cells after 4 days by propidium iodide assay; type: functional, cell-based; details: 96 h; summary of the method: as §1
CWR22R = assay: Cytotoxicity against human 22Rv1 cells after 4 days by propidium iodide assay; type: functional, cell-based; details: 22Rv1, 96 h; summary of the method: as §1
[9] = Cytotoxicity against human 514L cells after 4 days by propidium iodide assay; type: functional, cell-based; details: 96 h; summary of the method: as §1
[10] = Cytotoxicity against human 1121L cells after 4 days by propidium iodide assay; type: functional, cell-based; details: 96 h; summary of the method: as §1
[11] = Cytotoxicity against human PC3M cells after 4 days by propidium iodide assay; type: functional, cell-based; details: PC-3M, 96 h; summary of the method: as §1
[12] = Cytotoxicity against human 289L cells after 4 days by propidium iodide assay; type: functional, cell-based; details: 96 h; summary of the method: as §1
MCF7 = assay: Cytotoxicity against human MCF7 cells after 4 days by propidium iodide assay; type: functional, cell-based; details: MCF7, 96 h; summary of the method: as §1
[13] = Cytotoxicity against human 1619L cells after 4 days by propidium iodide assay; type: functional, cell-based; details: 96 h, in the assay text read “MTT assay” for “propidium iodide assay”; summary of the method: as §1
[14] = Cytotoxicity against human RXF 944L cells after 4 days by propidium iodide assay; type: functional, cell-based; details: 96 h; summary of the method: as §1
HCT-116 = assay: Cytotoxicity against human HCT116 cells after 4 days by propidium iodide assay; type: functional, cell-based; details: HCT-116, 96 h; summary of the method: as §1
[15] = Cytotoxicity against human GXF251L cells after 4 days by propidium iodide assay; type: functional, cell-based; details: GXF 251L, 96 h; summary of the method: as §1
[16] = Cytotoxicity against human 520L cells after 4 days by propidium iodide assay; type: functional, cell-based; details: 96 h, in the assay text read “MTT assay” for “propidium iodide assay”; summary of the method: as §1
DU-145 = assay: Cytotoxicity against human DU145 cells after 4 days by propidium iodide assay; type: functional, cell-based; details: DU-145, 96 h; summary of the method: as §1
[17] = Cytotoxicity against human 498NL cells after 4 days by propidium iodide assay; type: functional, cell-based; details: 96 h; summary of the method: as §1
PANC-1 = assay: Cytotoxicity against human PANC1 cells after 4 days by propidium iodide assay; type: functional, cell-based; details: PANC-1, 96 h; summary of the method: as §1
[18] = Cytotoxicity against human 526L cells after 4 days by propidium iodide assay; type: functional, cell-based; details: 96 h; summary of the method: as §1
[19] = Cytotoxicity against human 276L cells after 4 days by propidium iodide assay; type: functional, cell-based; details: 96 h; summary of the method: as §1
[20] = Cytotoxicity against human 536L cells after 4 days by propidium iodide assay; type: functional, cell-based; details: 96 h; summary of the method: as §1
NCI-H460 = assay: Cytotoxicity against human H460 cells after 4 days by propidium iodide assay; type: functional, cell-based; details: NCI-H460, 96 h; summary of the method: as §1
[21] = Cytotoxicity against human MAXF 401NL cells after 4 days by propidium iodide assay; type: functional, cell-based; details: 96 h; summary of the method: as §1
[22] = Cytotoxicity against human 1657L cells after 4 days by propidium iodide assay; type: functional, cell-based; details: 96 h, in the assay text read “MTT assay” for “propidium iodide assay”; summary of the method: as §1
[23] = Cytotoxicity against human UXF 1138L cells after 4 days by propidium iodide assay; type: functional, cell-based; details: 96 h, in the assay text read “MTT assay” for “propidium iodide assay”; summary of the method: as §1
[24] = Cytotoxicity against human 1781L cells after 4 days by propidium iodide assay; type: functional, cell-based; details: 96 h; summary of the method: as §1
HT-29 = assay: Cytotoxicity against human HT-29 cells after 4 days by propidium iodide assay; type: functional, cell-based; details: HT-29, 96 h; summary of the method: as §1
[25] = Cytotoxicity against human BXF T24 cells after 4 days by propidium iodide assay; type: functional, cell-based; details: T-24, 96 h; summary of the method: as §1
[26] = Cytotoxicity against human LXFL 529L cells after 4 days by propidium iodide assay; type: functional, cell-based; details: 96 h; summary of the method: as §1
OVCAR-3 = assay: Cytotoxicity against human OVCAR-3 cells after 4 days by propidium iodide assay; type: functional, cell-based; details: OVCAR-3, 96 h, in the assay text read “MTT assay” for “propidium iodide assay”; summary of the method: as §1
[27] = Cytotoxicity against human 393NL cells after 4 days by propidium iodide assay; type: functional, cell-based; details: 96 h; summary of the method: as §1

## O=S(=O)(O)O.Oc1cccc2cccnc12 [QUINOSOL]
Candida albicans
  diameter of the inhibition zone (DIZ): 11 mm
Staphylococcus aureus
  diameter of the inhibition zone (DIZ): 20 mm
Desmodesmus subspicatus
  diameter of the inhibition zone (DIZ): 27 mm
Escherichia coli
  diameter of the inhibition zone (DIZ): 15 mm
Bacillus subtilis
  diameter of the inhibition zone (DIZ): 15 mm
Chlorella vulgaris
  diameter of the inhibition zone (DIZ): 25 mm
[1]
  diameter of the inhibition zone (DIZ): 0 mm
Rhizomucor miehei
  diameter of the inhibition zone (DIZ): 30 mm
Chlorella sorokiniana
  diameter of the inhibition zone (DIZ): 28 mm

## CNC1=CC(=O)c2c(cnc(C)c2C)C1=O [MANSOURAMYCIN A]
LNCaP
  IC50: 21.7 µM
SF-268
  IC50: 14.4 µM
Candida albicans
  diameter of the inhibition zone (DIZ): 0 mm
[2]
  IC50: 46.3 µM
Staphylococcus aureus
  diameter of the inhibition zone (DIZ): 12 mm
[3]
  IC50: 4.1 µM
Desmodesmus subspicatus
  diameter of the inhibition zone (DIZ): 25 mm
Escherichia coli
  diameter of the inhibition zone (DIZ): 10 mm
[4]
  IC50: 34.9 µM
[5]
  IC50: 59.1 µM
[6]
  IC50: 49.9 µM
[7]
  IC50: 15.6 µM
Bacillus subtilis
  diameter of the inhibition zone (DIZ): 10 mm
[8]
  IC50: 28.2 µM
CWR22R
  IC50: 21.7 µM
Chlorella vulgaris
  diameter of the inhibition zone (DIZ): 22 mm
[9]
  IC50: 2.6 µM
[10]
  IC50: 27.1 µM
[11]
  IC50: 32.6 µM
[12]
  IC50: 19.1 µM
MCF7
  IC50: 2.34 µM
[13]
  IC50: 13.2 µM
[14]
  IC50: 18.1 µM
HCT-116
  IC50: 9.11 µM
[15]
  IC50: 31.9 µM
[16]
  IC50: 5.45 µM
DU-145
  IC50: 1.25 µM
[17]
  IC50: 14.4 µM
PANC-1
  IC50: 26.8 µM
[1]
  diameter of the inhibition zone (DIZ): 0 mm
[18]
  IC50: 19 µM
[19]
  IC50: 2.44 µM
[20]
  IC50: 0.71 µM
NCI-H460
  IC50: 7.11 µM
[21]
  IC50: 47.8 µM
[22]
  IC50: 26 µM
[23]
  IC50: 18 µM
[24]
  IC50: 16.4 µM
Rhizomucor miehei
  diameter of the inhibition zone (DIZ): 0 mm
HT-29
  IC50: 4.63 µM
[25]
  IC50: 12.6 µM
Chlorella sorokiniana
  diameter of the inhibition zone (DIZ): 17 mm
[26]
  IC50: 12.4 µM
OVCAR-3
  IC50: 32.3 µM
[27]
  IC50: 18.7 µM
